From PubChem BioAssay
SR-BI DiI inh: inhibitors of SR-BI mediated HDL lipid uptake, primary screen, ldlA[mSR-BI] cells, fluorescence, single point; ldlA[mSR-BI] CHO cells, DiI-HDL uptake fluorescence, 3 h; AID 488896, 2010; inhibition, % at 12.5 µM; Scavenger receptor class B member 1 (Mus musculus), Q61009; 320,000 compounds, 0.96% hits;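 active means mean replicate inhibition of at least 70% and a set share of replicates each scoring 70 or more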;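 further: 0% = median of neutral control wells and 100% = median of positive control wells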
Target sequence (Q61009 whole entry, looked up): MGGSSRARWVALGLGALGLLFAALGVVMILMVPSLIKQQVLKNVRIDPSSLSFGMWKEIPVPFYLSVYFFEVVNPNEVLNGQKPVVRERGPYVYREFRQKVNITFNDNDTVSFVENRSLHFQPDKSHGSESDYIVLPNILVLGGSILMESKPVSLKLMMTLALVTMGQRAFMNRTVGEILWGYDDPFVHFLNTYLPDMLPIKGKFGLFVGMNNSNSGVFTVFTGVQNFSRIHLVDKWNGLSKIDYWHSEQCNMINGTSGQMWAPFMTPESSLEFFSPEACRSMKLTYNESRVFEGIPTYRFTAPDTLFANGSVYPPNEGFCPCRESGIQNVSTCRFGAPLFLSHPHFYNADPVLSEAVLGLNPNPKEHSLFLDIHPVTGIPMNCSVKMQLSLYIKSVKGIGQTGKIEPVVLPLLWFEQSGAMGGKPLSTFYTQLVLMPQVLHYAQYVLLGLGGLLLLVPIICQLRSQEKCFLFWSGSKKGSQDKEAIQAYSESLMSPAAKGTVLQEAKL
SR-BI DiI-HDL act: activators of SR-BI mediated DiI-HDL uptake, primary screen, ldlA[mSR-BI] CHO cells, DiI fluorescence. activation, % at 12.5 µM. 320,000 compounds, 0.096% hits. 3 h; 100 = double the neutral-control signal;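 active means mean replicate activation of at least 60% and every replicate at or above 60%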;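 further: 0% = median plate neutral-control signal and 100% = twice that signal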
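Assay system: CHO ldlA[mSR-BI] cells, LDL receptor-null, SR-BI overexpressing; medium: Ham's F12 with 0.5% BSA, HEPES 25 mM, pH 7.4; also added: DiI-HDL 10 µg/mL; timing: 3 h uptake period with compound, 37 °C; signal: DiI fluorescence, bottom read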
TLR4 MyD88 comp: inhibitors of TLR4-MyD88 association in cells, primary screen, cell-based, HeLa CL3-4, BLA complementation, FRET ratio. Toll-like receptor 4 (Homo sapiens) + Myeloid differentiation primary response protein …. HeLa CL3-4 TLR4/MyD88 BLA complementation. inhibition, % at 8.4 µM. 200,000 compounds, 0.18% hits; in the data active means inhibition above about 25%;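 further: 0% = vehicle and 100% = reference inhibitor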
NOD2 RIPK2 PPI: NOD2-RIPK2 binding disruptors in cells, primary screen, fluorescence, CHO cells, BLA complementation. inhibition, % at 4.98 µM. Receptor-interacting serine/threonine-protein kinase 2 (Homo sapiens), O43353. CCF4 ratio. 360,000 compounds, 0.38% hits. AID 624267, 2012; in the data active means inhibition above about 21%;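 further: 0% = vehicle only and 100% = reference blocker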
Hep lipid drop: inhibitors of hepatocyte lipid droplet formation, primary screen, imaging, high-throughput imaging, BODIPY stain; AML12 mouse hepatocytes, oleate lipid droplets; 240,000 compounds, 0.4% hits; inhibition, % at 6.5 µM; AID 1656, 2009;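 active means lipid droplet intensity inhibited by at least 50%, with more than 500 cells counted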
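material = mouse AML12 hepatocyte cell line, fixed after treatment | also added = 100 µM oleic acid challenge | doses = compound at 6.5 µM only | schedule = overnight exposure | technique = Image-based BODIPY and DAPI two-channel analysis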
TLR9-MyD88 inh: inhibitors of TLR9-MyD88 association in cells, primary screen, cell-based, CHO, BLA complementation, fluorescence; Toll-like receptor 9 (Homo sapiens) + Myeloid differentiation primary response protein …; AID 504734, 2011; CCF4 FRET ratio; inhibition, % at 4.98 µM; 340,000 compounds, 0.21% hits;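 active means inhibition above the mean over all tested compounds plus 3 SD, cut at about 21% in these data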;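 further: 0% = DMSO only wells and 100% = clavulanate BLA inhibitor control wells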
* = called active by the depositor. Only some compounds are listed: those with a hit (about 1.6% of all), similar ones and a draw of the others.

Results for O=C(Nc1ccc(N2CCOCC2)c(Cl)c1)c1ccc([N+](=O)[O-])o1 ?
SR-BI DiI inh: 48.9; SR-BI DiI-HDL act: -48.9; TLR4 MyD88 comp: 14.7; NOD2 RIPK2 PPI: 2.4; Hep lipid drop: 4.5; TLR9-MyD88 inh: 7.5

What do the screens show for `CC1=[N+](C)c2ccc3ccccc3c2C1(C)C`?
SR-BI DiI inh: -222.8; SR-BI DiI-HDL act: 222.8*; TLR4 MyD88 comp: 12.2; NOD2 RIPK2 PPI: -12.8; Hep lipid drop: -15.3; TLR9-MyD88 inh: 3.2

How did C#CCN(C[C@@H]1[C@@H](OC(=O)NCc2ccccc2F)[C@@H](OC(=O)NCc2ccccc2F)Cn2c(=O)n(CCCCCC)c(=O)n21)S(=O)(=O)c1ccc(C)cc1 do in these assays?
NOD2 RIPK2 PPI: -2.4; TLR9-MyD88 inh: 0.6

How did CCOc1ccc(NC(=O)CN(C)C(=O)C2CC(=O)N(c3cccc(SC)c3)C2)cc1OCC (stereo unspecified) do in these assays?
SR-BI DiI inh: 72.1*; SR-BI DiI-HDL act: -72.1; NOD2 RIPK2 PPI: 0.6; TLR9-MyD88 inh: 0.4

Results for COC(=O)c1cccc(NC(=O)Nc2ccccc2OC)c1 ?
SR-BI DiI inh: 80.8*; SR-BI DiI-HDL act: -80.8; TLR4 MyD88 comp: -3.5; NOD2 RIPK2 PPI: -2.9; Hep lipid drop: -2.1; TLR9-MyD88 inh: 0.5

What do the screens show for `COc1ccc(/C=N/Nc2ccc([N+](=O)[O-])cc2)cc1Cn1cc([N+](=O)[O-])cn1`?
SR-BI DiI inh: 95.2*; SR-BI DiI-HDL act: -95.2; TLR4 MyD88 comp: 17.3; NOD2 RIPK2 PPI: -0.8; Hep lipid drop: 8.7; TLR9-MyD88 inh: 12.0

Results for C#CCOCCOCCOCCNc1nc(N2CCN(C(=O)CCCCCCCCCCNC(=O)[C@H]([C@@H](C)CC)n3cc(CCCCN=C(N)N)nn3)CC2)nc(N2CCN(C(=O)CCCCCCCCCCNC(=O)[C@@H]([C@H](C)O)n3cc(C)nn3)CC2)n1 ?
SR-BI DiI inh: 13.7; SR-BI DiI-HDL act: -13.7; NOD2 RIPK2 PPI: 40.5*; TLR9-MyD88 inh: -2.6

Results for COc1ccc(O)c(/C=N/Nc2nc(Nc3ccccc3)nc(-n3nc(C)cc3C)n2)c1 ?
SR-BI DiI inh: 22.4; SR-BI DiI-HDL act: -22.4; TLR4 MyD88 comp: 2.1; NOD2 RIPK2 PPI: -10.7; Hep lipid drop: 0.4; TLR9-MyD88 inh: -5.5

What do the screens show for `Cc1ccc(C)c(-c2nn(-c3cc(N4CCN(CCO)CC4)ccc3[N+](=O)[O-])c(=O)c3ccccc23)c1`?
SR-BI DiI inh: -7.4; SR-BI DiI-HDL act: 7.4; TLR4 MyD88 comp: -14.3; NOD2 RIPK2 PPI: 21.5*; TLR9-MyD88 inh: 2.9

Results for O=C(N/N=C/c1ccc2nccnc2c1)c1ccncc1 ?
SR-BI DiI inh: -355.3; SR-BI DiI-HDL act: 355.3*; NOD2 RIPK2 PPI: 0.4; Hep lipid drop: -20.2; TLR9-MyD88 inh: 1.0

What do the screens show for `COC(=O)c1cc(NS(=O)(=O)c2ccc(N3CCC(C)CC3)c([N+](=O)[O-])c2)cc(C(=O)OC)c1`?
SR-BI DiI inh: 4.3; SR-BI DiI-HDL act: -4.3; TLR4 MyD88 comp: -3.4; NOD2 RIPK2 PPI: -3.0; Hep lipid drop: -0.7; TLR9-MyD88 inh: 0.3

How did COc1ccc(Cl)cc1NC(=O)CN(C)CC(=O)Nc1ccccc1N1CCOCC1 do in these assays?
SR-BI DiI inh: 77.8*; SR-BI DiI-HDL act: -77.8; TLR4 MyD88 comp: 13.4; NOD2 RIPK2 PPI: 12.8; Hep lipid drop: inconclusive; TLR9-MyD88 inh: 4.5

What do the screens show for `Cc1cc(C(=O)N/N=C/c2cc(Br)ccc2OC(=O)c2ccccc2Cl)n[nH]1`?
SR-BI DiI inh: 86.7*; SR-BI DiI-HDL act: -86.7; TLR4 MyD88 comp: 1.8; NOD2 RIPK2 PPI: 0.9; Hep lipid drop: 7.5; TLR9-MyD88 inh: 0.9

What do the screens show for `CC(C)OC(=O)c1cccnc1N1CCN(c2cccc(Cl)c2)CC1`?
SR-BI DiI inh: 28.0; SR-BI DiI-HDL act: -28.0; TLR4 MyD88 comp: 8.5; NOD2 RIPK2 PPI: 6.2; Hep lipid drop: -16.4; TLR9-MyD88 inh: 2.0

Results for COc1ccc(C(=O)Nc2ccccc2N2CCN(C(=O)c3ccccc3)CC2)cc1Br ?
SR-BI DiI inh: 85.8*; SR-BI DiI-HDL act: -85.7; NOD2 RIPK2 PPI: -3.5; Hep lipid drop: 2.2; TLR9-MyD88 inh: 4.2

What do the screens show for `Cc1ccccc1NC(=O)CSc1cn[nH]n1`?
NOD2 RIPK2 PPI: 0.8; Hep lipid drop: 7.5; TLR9-MyD88 inh: 4.4

What do the screens show for `CN1CCN(c2ccccc2/C=C2/C(=O)Nc3ccccc32)CC1`?
SR-BI DiI inh: -5.0; SR-BI DiI-HDL act: 5.0; NOD2 RIPK2 PPI: 0.5; Hep lipid drop: 10.9; TLR9-MyD88 inh: -6.4
